# Experimental data reported in the EternaBench riboswitch data.
# Tested on: MS2 coat protein
# Test: apparent Kd, MS2 coat protein; higher = weaker binding; RNA-MaP array; FMN 200 µM where present
# Procedure, shortened: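 Binding was read on Illumina sequencing-chip clusters where stalled E. coli RNA polymerase had transcribed each design. A titration of SNAP-549-labelled MS2 coat protein began at 0.7 or 1.5 nM and doubled to 3 µM, once without ligand and once with constant ligand, in 100 mM Tris-HCl pH 7.5, 80 mM KCl, 4 mM MgCl2, BSA, DTT, yeast tRNA and Tween-20. The apparent Kd is the median of filtered per-cluster binding-curve fits, based on green signal normalised to red-channel RNA signal and control-cluster median Fmax.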
# [1] = designed as: OFF switch for flavin mononucleotide, no ligand
# [2] = ligand present: flavin mononucleotide, designed as: OFF switch for flavin mononucleotide
# [3] = designed as: ON switch for flavin mononucleotide, no ligand
# [4] = ligand present: flavin mononucleotide, designed as: ON switch for flavin mononucleotide
Sequence,apparent Kd [1],apparent Kd [2],apparent Kd [3],apparent Kd [4]
AGCUAGUCAGGAUAUACGCGAACGAACGAAGCAGUGAAGGGACAUGAGGAUCACCCAUGUAGAAGGGACUAGCA,27.1 nM,53.7 nM,–,–
AGCUCGGGUUAGGAUAUUCGCAGCAAGAUGACCGAAGAAGGGACCACAUGAGGAUCACCCAUGUUUGUUUAGAA,25.9 nM,24.5 nM,–,–
AGCUGACGAGGAUAUACAUGAGGAUCACCCAUGUUGGUCAAGCGACGAUAGUCGCAAUGUAGAAGGUGUCAGCU,138 nM,565 nM,–,–
AGCUGGUAGAGAGGAUAUCAUGUGCUGACAUGAGGAUCACCCAUGUAGGGACGUCGGUCCAAUUAUGAGAAGGCUCUACCAGCA,–,–,80.5 nM,48.2 nM
AGCUGGUGACAGCAAGAAACUUCACAUGAGGAUCACCCAUGUAGAAGGCUGUACGGUUACCGUACAGAGGAUAUACAUGAAAAG,9.49 nM,26.8 nM,–,–
AGCUGGUGACAGCAAGAAAUUUCACAUGAGGAUCACCCAUGUAGAAGGCUGUACGGUUACCGUACAGAGGAUAUACAUAGAAAG,22.4 nM,30.5 nM,–,–
AGCUGGUGACAGCAUCCAUCAAAACAUGAGGAUCACCCAUGUAGAAGGCUGUACGGUUACCGUACAGAGGAUAUACAUAGAUGG,10.4 nM,14.9 nM,–,–
AGCUGUGGCAGAGGAUAUACUCCUAAAAUCCAUUGCAAAUAGCGAUGGACAUGAGGAUCACCCAUGUAGAAGGCUGUCUCAGCA,57.2 nM,649 nM,–,–
AGCUGUGGCCGAGGAUAUCUAAAACUCAAAACCGAAAUAUAAUCGGACAUGAGGAUCACCCAUGUAGAGAAGGCGGUCUCAGCA,78.8 nM,157 nM,–,–
AGGAAGGGUGCUCCGGCGGGCCGAGCAGAAGGGUGAUUGGACAUGAGGAUCACCCAUGUAUAAACACAGGAUAUGCAAACGGGU,–,–,305 nM,13.1 nM
AGGAAGUUAGGAUAUGCUGCUCGUCACUUGCGUGAUGAGUAGCAGAAGGAACAUGAGGAUCACCCAUGUAAAGA,30.8 nM,27.2 nM,–,–
AGGCAGGACCAGAAGGACAUGAGGAUCACCCAUGUAGGAUAUGGGCGUGGUUUAUGGGUACCUGGGAGAAUGACUGGGUUGUCA,–,–,363 nM,29.4 nM
AGGCGAGUAGGAUAUGCGUUUUUACGGGAAAGCUGGAUGAUACAUGAGGAUCACCCAUGUAGAAGGGCUCUGAA,20.6 nM,16 nM,–,–
AGGCGGGCAGGAUAUGCGUACUGACGGGAAAACUGAAUGGUACAUGAGGAUCACCCAUGUAGAAGGGCUUUGAA,50.1 nM,38.3 nM,–,–
AGGGAGUUAGGAUAUGCUGCUCGUCACUUGCGUGAUGAGUAGCAGAAGGGACAUGAGGAUCACCCAUGUAAAGA,42.1 nM,24.7 nM,–,–
AGGGUUGUGCUAGGAUAUCCAGGUUUGCAACAAGGAGAAGGAGCACAUGAGGAUCACCCAUGUUCUCAAAGGCCAUGGCAAUAU,12.4 nM,56.3 nM,–,–
AGGUAACAUGAGGAUCACCCAUGUCAGGAUAUCAGGAAGAUUAGAAUAGAGUAGAGGAUGAGAAGGGACUAUAU,32 nM,30.3 nM,–,–
AGGUCACAUGAGGAUCACCCAUGUCAGGAUAUCGUCACUGGAGCUGCGGCUCCAGUGACGAGAAGGGAUAAUUA,45.5 nM,70.5 nM,–,–
AGGUGUCCUGAGAAAUUUCUCCACAUGAGGAUCACCCAUGUAGAGGAUAUCGACGCUGUGCGGUUCGAGAAGGCUACACUAAUU,6.54 nM,22.7 nM,–,–
AGUAACAGAGGAUAUACUAUUUUAUGUAUUUAUUAUUUUAAACAUGAGGAUCACCCAUGUAGAAGGCUGAAUGA,24.7 nM,22.8 nM,–,–
AGUAAGAUGCAGAAGGUGUCAGCGAGAGCUGCGACAUGAGGAUCACCCAUGUACAAGUGAGUGUACAAGGAUAUGCAUCUUACA,–,–,192 nM,24 nM

Sequence,apparent Kd [1],apparent Kd [2],apparent Kd [3],apparent Kd [4]
AGUAGAUCAGGAUAUACAUAAAUGAUAAUUAUGUACUUUUUACAUGAGGAUCACCCAUGUAGAAGGGAUCUACA,14.8 nM,22 nM,–,–
AGUAUGCAGCAGGAUAUCGAUCCGCAGUAUGAUCGAGAAGGGCUGACAUGAGGAUCACCCAUGUGCGUCCUAGG,40.1 nM,167 nM,–,–
AGUAUGCGGCAGGAUAUCCAUCCGCGGUGUGGUGGAGAAGGGCUGACAUGAGGAUCACCCAUGUGCGUCCUGUA,23.6 nM,37.9 nM,–,–
AGUCAUACAGGAUAUACAUGAGGAUCACCCAUGUAUAUCCAAAAAAAAUGAUCCUCAUGUAGAAGGGUAUGACA,15.9 nM,10.5 nM,–,–
AGUCAUGUCCGAGGAUAUGAUGCCGGUUUCUGCAAGCCAACGCGCCCGGCCUCAGAAGGCGGACAUGAGGAUCACCCAUGUAUC,64.9 nM,12.2 nM,–,–
AGUCGGAGCAGAGGAUAUACAUGAGGAUCACCCAUGUAAUAUGAUCUAGCCAGGAAACUGGCAAUGUAGAAGGCUGCUCCGACA,92.3 nM,797 nM,–,–
AGUCGGGAAUACUCGAAUGGUUAGCAGGAUAUCGACAUGAGGAUCACCCAUGUUGGGUUGAAUGUCGAGAAGGGCUCGGAAUGA,198 nM,193 nM,–,–
AGUCUGCUAGGAUAUACAUGAGGAUCACCCAUGUCUAUCAAAAGACUAUUAACCUGGUGUAGAAGGAGCUUGUA,11.1 nM,12.5 nM,–,–
AGUGAGGGAGGAUAUACGUUGGUAUCACUGCAUUCGUCGUCACAUGAGGAUCACCCAUGUAGAAGGCCCGAGAG,28.8 nM,79.1 nM,–,–
AGUGUCAUCGAGAAGGCCUCAACAUGAGGAUCACCCAUGUUGUAAAAUGGGAGGAUAUCGAUGAUACAGCUACGUUUCGUAGCA,–,–,11.3 nM,4.88 nM
AGUGUCAUUUAGAAGGCCUCAUGACAUGAGGAUCACCCAUGUUAUCAUGGGAGGAUAUGGAUGAUAUAGCUACGUUUCGUAGCA,–,–,233 nM,78.2 nM
AGUGUGUGGCAGGAUAUGCGAUUUGUCGGUGUUGCAGAAGGGUCUACAUGAGGAUCACCCAUGUGUGCGGUUGA,184 nM,309 nM,–,–
AGUUAAUAUCGAGGAUAUCUCAUGGAGACAUGAGGAUCACCCAUGUGAAUGGGAGAAGGCGAUAUUAACAGCAUGUUACAUGCA,–,–,284 nM,21.2 nM
AGUUACAGGAUAGGAUAUGGCGUGACAUGGCUGCCAGAAGGAUCCUCGGGAACAUGAGGAUCACCCAUGUGACCGUGUCGAGUC,–,–,126 nM,170 nM
AGUUACAUACUCAACAUGAGGAUCACCCAUGUACUCUCUUGUAAGGAUAUACAUUCGUAUUGAUAGUAGAAGGUACUAAUUAUG,–,–,50.9 nM,51.5 nM
AGUUAUUCAGGAUAUGGUGUGUUAUACAUGAGGAUCACCCAUGUGGGUCCUGGUUAGGCCUCAGAAGGGAAUGUUA,703 nM,534 nM,–,–
AGUUUACAUGAGGAUCACCCAUGUGAGGAUAUGGUUUCGCUGGCCGUAGCCAGUGGAACCAGAAGGCGCAUGAU,76 nM,349 nM,–,–
AGUUUUGUACAUGAGGAUCACCCAUGUUAAUAUGUGGUAGUCAGAAGGCAUUGUUAGUGUUUAUAUGAGGAUAUGAUUAGUCAG,–,–,50.3 nM,26.4 nM
AUAAAGUCAGGAUAUGUAAAAAUAACGAAAGUUAUAAAUAAACAGAAGGGACAUGAGGAUCACCCAUGUAAAAU,32.3 nM,39.6 nM,–,–
AUAAAGUCAGGAUAUGUAAGAAUAACGAAAGUUAUAAAGAAACAGAAGGGACAUGAGGAUCACCCAUGUAAAAU,29.6 nM,30.5 nM,–,–
AUAAAUGAGGAGGAUAUCGAAUCGGAAACGAUUCGAGAAGGCCUAACAUGAGGAUCACCCAUGUUCCUUAAAUA,28.8 nM,42.2 nM,–,–
